# Tests used:
# Assay type in all cases: functional
# CCRF-CEM = experiment: Cytotoxicity against human CCRF-CEM cells
# NCI-H23 = experiment: Cytotoxicity against human NCI-H23 cells
# How it was run: (§1)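 Tested in a 60-cell-line human tumor panel screen; the read-out is growth inhibition, reported as GI50 for each cell line.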
# [1] = Cytotoxicity against human NCI-ADR-RES cells; how it was run: as §1
# [2] = Cytotoxicity against human UACC257 cells
# How it was run: (§2)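 Cell line run as part of the 60-cell-line screening panel; growth inhibition was reported as a GI50 for each line.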
# NCI-H322M = experiment: Cytotoxicity against human NCI-H322M cells; how it was run: as §1
# 786-0 = experiment: Cytotoxicity against human 786-0 cells; how it was run: as §1
# COLO 205 = experiment: Cytotoxicity against human COLO205 cells; how it was run: as §1
# [3] = Cytotoxicity against human UO31 cells; how it was run: as §2
# K562 = experiment: Cytotoxicity against human K562 cells; how it was run: as §1
# NCI-H460 = experiment: Cytotoxicity against human NCI-H460 cells; how it was run: as §1
# MDA-MB-435 = experiment: Cytotoxicity against human MDA-MB-435 cells; how it was run: as §1
# U-251 = experiment: Cytotoxicity against human U251 cells; how it was run: as §2
# CAKI-1 = experiment: Cytotoxicity against human Caki1 cells; how it was run: as §1
# T47D = experiment: Cytotoxicity against human T47D cells; how it was run: as §2
# SF-295 = experiment: Cytotoxicity against human SF295 cells; how it was run: as §1
# HT-29 = experiment: Cytotoxicity against human HT-29 cells; how it was run: as §1
# IGROV-1 = experiment: Cytotoxicity against human IGROV1 cells; how it was run: as §1
# NCI-H226 = experiment: Cytotoxicity against human NCI-H226 cells; how it was run: as §1
# M14 = experiment: Cytotoxicity against human M14 cells; how it was run: as §1
# [4] = Cytotoxicity against human OVCAR4 cells; how it was run: as §1
# SN12C = experiment: Cytotoxicity against human SN12C cells; how it was run: as §1
# [5] = Cytotoxicity against human OVCAR3 cells; how it was run: as §1
# A498 = experiment: Cytotoxicity against human A498 cells; how it was run: as §1
# A549 = experiment: Cytotoxicity against human A549 cells; how it was run: as §1
# PC-3 = experiment: Cytotoxicity against human PC3 cells; how it was run: as §1
# [6] = Cytotoxicity against human HCT15 cells; how it was run: as §1
# HL-60(TB) = experiment: Cytotoxicity against human HL-60(TB) cells
# How it was run: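 Tested within the NCI 60-cell-line screen, with GI50 as the read-out. Values are the average of two independent experiments. The lowest concentration tested was 10 nM.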
# MDA-MB-468 = experiment: Cytotoxicity against human MDA-MB-468 cells; how it was run: as §1
# ACHN = experiment: Cytotoxicity against human ACHN cells; how it was run: as §1
# HCT-116 = experiment: Cytotoxicity against human HCT116 cells; how it was run: as §1
# LOX IMVI = experiment: Cytotoxicity against human LOXIMVI cells; how it was run: as §1
# SF-539 = experiment: Cytotoxicity against human SF539 cells; how it was run: as §1
# MOLT-4 = experiment: Cytotoxicity against human MOLT4 cells; how it was run: as §1
# BT-549 = experiment: Cytotoxicity against human BT549 cells; how it was run: as §1
# MDA-MB-231 = experiment: Cytotoxicity against human MDA-MB-231 cells; how it was run: as §1
# [7] = Cytotoxicity against human UACC62 cells; how it was run: as §2
# SK-MEL-5 = experiment: Cytotoxicity against human SK-MEL-5 cells; how it was run: as §1
# RXF 393 = experiment: Cytotoxicity against human RXF393 cells; how it was run: as §1
# [8] = Cytotoxicity against human EKVX cells; how it was run: as §1
# SK-OV-3 = experiment: Cytotoxicity against human SKOV3 cells; how it was run: as §1
# SK-MEL-2 = experiment: Cytotoxicity against human SK-MEL-2 cells; how it was run: as §1
# MCF7 = experiment: Cytotoxicity against human MCF7 cells; how it was run: as §1
# SNB-75 = experiment: Cytotoxicity against human SNB75 cells; how it was run: as §2
# [9] = read-out: pLC50 (the source's name) (converted)
smiles,measurement,setting,value
CC1(C)[C@H](O)CC[C@@]2(C)Oc3c(O)cc(/C=C/c4cc(O)c5cc[nH]c5c4)cc3C[C@H]12,GI50,CCRF-CEM,0.219 µM
same,CC50,CCRF-CEM; [9],> 100 µM
same,TGI,CCRF-CEM; read-out: pTGI (converted),14.1 µM
same,GI50,NCI-H23,1.32 µM
same,CC50,NCI-H23; [9],41.7 µM
same,TGI,NCI-H23; read-out: pTGI (converted),7.59 µM
same,GI50,[1],3.24 µM
same,CC50,[1]; [9],> 100 µM
same,TGI,[1]; read-out: pTGI (converted),31.6 µM
same,GI50,[2]; UACC-257,3.8 µM
same,CC50,"[2]; UACC-257, read-out: pLC50 (the source's name) (converted)",66.1 µM
same,TGI,"[2]; UACC-257, read-out: pTGI (converted)",16.2 µM
same,GI50,NCI-H322M,7.08 µM
same,CC50,NCI-H322M; [9],95.5 µM
same,TGI,NCI-H322M; read-out: pTGI (converted),33.9 µM
same,GI50,786-0,0.0457 µM
same,LC50 (concentration killing 50% of cells),786-0,12.9 µM
same,TGI,786-0; read-out: pTGI (converted),1.17 µM
same,GI50,COLO 205,2.19 µM
same,CC50,COLO 205; [9],11.7 µM
same,TGI,COLO 205; read-out: pTGI (converted),4.79 µM
same,GI50,[3]; UO-31,0.209 µM
same,LC50,[3]; UO-31,> 100 µM
same,TGI,"[3]; UO-31, read-out: pTGI (converted)",2 µM
same,GI50,K562,0.263 µM
same,CC50,K562; [9],> 100 µM
same,TGI,K562; read-out: pTGI (converted),47.9 µM
same,GI50,NCI-H460,0.55 µM
same,CC50,NCI-H460; [9],6.31 µM
same,TGI,NCI-H460; read-out: pTGI (converted),2.14 µM
same,GI50,MDA-MB-435,0.661 µM
same,CC50,MDA-MB-435; [9],51.3 µM
same,TGI,MDA-MB-435; read-out: pTGI (converted),9.55 µM
same,GI50,U-251,0.0891 µM
same,CC50,U-251; [9],> 100 µM
same,TGI,U-251; read-out: pTGI (converted),20 µM
same,GI50,CAKI-1,0.12 µM
same,LC50,CAKI-1,15.1 µM
same,TGI,CAKI-1; read-out: pTGI (converted),0.676 µM
same,GI50,T47D,7.59 µM
same,CC50,T47D; [9],83.2 µM
same,TGI,T47D; read-out: pTGI (converted),27.5 µM
same,GI50,SF-295; read-out: GI50,0.089 µM
same,GI50,SF-295; read-out: pGI50 (converted),0.0891 µM
same,CC50,SF-295; [9],3.16 µM
same,TGI,SF-295; read-out: pTGI (converted),0.427 µM
same,GI50,HT-29,1.17 µM
same,CC50,HT-29; [9],45.7 µM
same,TGI,HT-29; read-out: pTGI (converted),4.17 µM
same,GI50,IGROV-1,2.51 µM
same,CC50,IGROV-1; [9],97.7 µM
same,TGI,IGROV-1; read-out: pTGI (converted),22.9 µM
same,GI50,NCI-H226,19.5 µM
same,CC50,NCI-H226; [9],> 100 µM
same,TGI,NCI-H226; read-out: pTGI (converted),75.9 µM
same,GI50,M14,0.138 µM
same,CC50,M14; [9],8.32 µM
same,TGI,M14; read-out: pTGI (converted),0.646 µM
same,GI50,[4]; OVCAR-4,5.01 µM
same,CC50,"[4]; OVCAR-4, read-out: pLC50 (the source's name) (converted)",91.2 µM
same,TGI,"[4]; OVCAR-4, read-out: pTGI (converted)",42.7 µM
same,GI50,SN12C,10.2 µM
same,LC50,SN12C,> 100 µM
same,TGI,SN12C; read-out: pTGI (converted),63.1 µM
same,GI50,[5]; OVCAR-3,3.47 µM
same,CC50,"[5]; OVCAR-3, read-out: pLC50 (the source's name) (converted)",66.1 µM
same,TGI,"[5]; OVCAR-3, read-out: pTGI (converted)",21.4 µM
same,GI50,A498,0.427 µM
same,CC50,A498; [9],46.8 µM
same,TGI,A498; read-out: pTGI (converted),11.7 µM
same,GI50,A549,1 µM
same,CC50,A549; [9],55 µM
same,TGI,A549; read-out: pTGI (converted),8.32 µM
same,GI50,PC-3,0.245 µM
same,LC50,PC-3,55 µM
same,TGI,PC-3; read-out: pTGI (converted),4.07 µM
same,GI50,[6]; HCT-15,0.832 µM
same,CC50,"[6]; HCT-15, read-out: pLC50 (the source's name) (converted)",> 100 µM
same,TGI,"[6]; HCT-15, read-out: pTGI (converted)",38 µM
same,GI50,HL-60(TB),0.0437 µM
same,CC50,HL-60(TB); [9],> 100 µM
same,TGI,HL-60(TB); read-out: pTGI (converted),4.79 µM
same,GI50,MDA-MB-468,1.2 µM
same,LC50,MDA-MB-468,36.3 µM
same,TGI,MDA-MB-468; read-out: pTGI (converted),5.13 µM
same,GI50,ACHN,2.14 µM
same,LC50 (concentration killing 50% of cells),ACHN,> 100 µM
same,TGI,ACHN; read-out: pTGI (converted),30.9 µM
same,GI50,HCT-116,0.617 µM
same,CC50,HCT-116; [9],8.13 µM
same,TGI,HCT-116; read-out: pTGI (converted),2.45 µM
same,GI50,LOX IMVI,0.178 µM
same,CC50,LOX IMVI; [9],5.62 µM
same,TGI,LOX IMVI; read-out: pTGI (converted),1.58 µM
same,GI50,SF-539,0.0204 µM
same,CC50,SF-539; [9],6.17 µM
same,TGI,SF-539; read-out: pTGI (converted),0.724 µM
same,GI50,MOLT-4,0.0437 µM
same,CC50,MOLT-4; [9],> 100 µM
same,TGI,MOLT-4; read-out: pTGI (converted),0.617 µM
same,GI50,BT-549,0.0214 µM
same,CC50,BT-549; [9],57.5 µM
same,TGI,BT-549; read-out: pTGI (converted),5.37 µM
same,GI50,MDA-MB-231,1.7 µM
same,LC50,MDA-MB-231,> 100 µM
same,TGI,MDA-MB-231; read-out: pTGI (converted),32.4 µM
same,GI50,[7]; UACC-62,0.617 µM
same,CC50,"[7]; UACC-62, read-out: pLC50 (the source's name) (converted)",33.9 µM
same,TGI,"[7]; UACC-62, read-out: pTGI (converted)",6.46 µM
same,GI50,SK-MEL-5,0.372 µM
same,CC50,SK-MEL-5; [9],3.98 µM
same,TGI,SK-MEL-5; read-out: pTGI (converted),1.51 µM
same,GI50,RXF 393,0.01 µM
same,LC50,RXF 393,0.389 µM
same,TGI,RXF 393; read-out: pTGI (converted),0.0246 µM
same,GI50,[8],0.794 µM
same,CC50,[8]; [9],> 100 µM
same,TGI,[8]; read-out: pTGI (converted),16.2 µM
same,GI50,SK-OV-3,1.95 µM
same,LC50,SK-OV-3,> 100 µM
same,TGI,SK-OV-3; read-out: pTGI (converted),18.6 µM
same,GI50,SK-MEL-2,0.759 µM
same,CC50,SK-MEL-2; [9],97.7 µM
same,TGI,SK-MEL-2; read-out: pTGI (converted),21.4 µM
same,GI50,MCF7,1.35 µM
same,LC50,MCF7,> 100 µM
same,TGI,MCF7; read-out: pTGI (converted),16.2 µM
same,GI50,SNB-75,0.01 µM
same,CC50,SNB-75; [9],56.2 µM
same,TGI,SNB-75; read-out: pTGI (converted),0.851 µM
